≈ marks a conversion by molar mass, not a printed value. Calls of active or inactive are those of the source. The rule behind the calls is not given here.
Tests used:
[1] = system: Rhodotorula glutinis; assay: Antifungal activity against Rhodotorula glutinis NCIM 3168 assessed as zone of inhibition at 80 ug/well incubated for 48 to 72 hrs by agar well diffusion method; type: functional; details: read-out: IZ
Procedure, shortened: (§1)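 Fungi kept on potato dextrose agar slants and grown in potato dextrose broth. 500 microlitres of 48-72 h spore suspension swabbed onto Mueller Hinton agar. Compounds in DMSO loaded into 5 mm wells, with a DMSO vehicle plate and fluconazole/ravuconazole positive-control plate. Incubated 48-72 h at 30 C. Clear zone measured in mm, mean of five replicates.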

[2] = system: Escherichia coli; assay: Antibacterial activity against Escherichia coli NCIM 2574 assessed as zone of inhibition at 80 ug/well incubated for 24 to 48 hrs by agar well diffusion method; type: functional; details: read-out: IZ
Procedure, shortened: (§2)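 Strains from NCIM kept on nutrient agar slants at 4 C and grown overnight at 37 C in nutrient broth. 500 microlitres of 24-48 h culture swabbed onto nutrient agar. Compounds in DMSO loaded into 5 mm wells, with a DMSO vehicle plate and streptomycin reference. Incubated 24-48 h at 37 C. Zone of inhibition measured in mm and averaged over 4 replicates.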

[3] = system: Candida albicans; assay: Antifungal activity against Candida albicans NCIM 3100 assessed as zone of inhibition at 80 ug/well incubated for 48 to 72 hrs by agar well diffusion method; type: functional; details: read-out: IZ; procedure, shortened: as §1
[4] = system: Staphylococcus epidermidis; assay: Antibacterial activity against Staphylococcus albus NCIM 2178 assessed as zone of inhibition at 80 ug/well incubated for 24 to 48 hrs by agar well diffusion method; type: functional; details: read-out: IZ; procedure, shortened: as §2
[5] = system: Aspergillus niger; assay: Antifungal activity against Aspergillus niger NCIM 504 assessed as zone of inhibition at 80 ug/well incubated for 48 to 72 hrs by agar well diffusion method; type: functional; details: for zone of inhibition at 80 µg/disc: read-out: IZ; procedure, shortened: as §1
[6] = system: Proteus mirabilis; assay: Antibacterial activity against Proteus mirabilis NCIM 2388 assessed as zone of inhibition at 80 ug/well incubated for 24 to 48 hrs by agar well diffusion method; type: functional; procedure, shortened: as §2
[7] = system: Candida albicans; assay: Antifungal activity against Candida albicans NCIM 3100 assessed as inhibition of fungal growth incubated for 48 to 72 hrs by broth microdilution susceptibility method; type: functional
Procedure, shortened: (§3)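 Tube micro-dilution in Sabouraud liquid medium. Stocks were made in DMSO and serially diluted twofold in broth to final […]. Tubes inoculated with organisms grown in potato dextrose broth and held 48-72 h at 30 C. MIC is the lowest concentration with no growth. DMSO and uninoculated-media controls were included, in triplicate.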

[8] = system: Aspergillus niger; assay: Antifungal activity against Aspergillus niger NCIM 504 assessed as inhibition of fungal growth incubated for 48 to 72 hrs by broth microdilution susceptibility method; type: functional; procedure, shortened: as §3
[9] = system: Rhodotorula glutinis; assay: Antifungal activity against Rhodotorula glutinis NCIM 3168 assessed as inhibition of fungal growth incubated for 48 to 72 hrs by broth microdilution susceptibility method; type: functional; procedure, shortened: as §3
[10] = system: Aspergillus niger; assay: Inhibition of CYP51 in Aspergillus niger NCIM 504 cells assessed as decrease in ergosterol biosynthesis at 31.5 ug/ml incubated for 72 hrs by spectrophotometric analysis
Procedure, shortened: (§4)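 A. niger inoculated into potato dextrose broth with compound, untreated control, shaken 72 h at 37 C. Cells centrifuged, washed and pellet wet weight taken. Saponified in 25% alcoholic KOH 1 h at 85 C, then sterols extracted into n-heptane. Extract diluted fivefold in ethanol and scanned at 240-300 nm. Ergosterol computed as % of wet weight from A281.5 and A230, in duplicate.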

[11] = system: Aspergillus niger; assay: Inhibition of CYP51 in Aspergillus niger NCIM 504 cells assessed as ergosterol synthesis measured per gram wet weight at 31.5 ug/ml incubated for 72 hrs by spectrophotometric analysis (reference value: 0.0000290836%); parameters: scale not given: the % may be the effect or the level left; procedure, shortened: as §4

Row | SMILES | zone of inhibition at 80 µg/disc [1] | zone of inhibition at 80 µg/disc [2] | zone of inhibition at 80 µg/disc [3] | zone of inhibition at 80 µg/disc [4] | inhibition zone (IZ) [5] | inhibition zone (IZ) [6] | MIC [7] | MIC [8] | MIC [9] | inhibition [10] | Activity [11] | zone of inhibition at 80 µg/disc [5]
1 | Cc1ccc(Cn2cc(-c3cn(-c4ccccc4)nc3-c3sc(-c4ccc(C)cc4)nc3C)nn2)cc1 | 22.3 mm | 10.2 mm | 13 mm | 14.4 mm | inactive | inactive | 62.5 µg/mL (≈ 124 µM) | 31.2 µg/mL (≈ 62.2 µM) | 125 µg/mL (≈ 249 µM) | Active | 0% | –
2 | Cc1nc(-c2ccc(F)cc2)sc1-c1nn(-c2ccccc2)cc1-c1cn(Cc2ccc(F)cc2)nn1 | 13.3 mm | 12.2 mm | 12.8 mm | 11.8 mm | – | inactive | 125 µg/mL (≈ 245 µM) | 31.2 µg/mL (≈ 61.2 µM) | 62.5 µg/mL (≈ 122 µM) | Active | 0% | 11 mm
3 | Cc1ccc(-c2nc(C)c(-c3nn(-c4ccccc4)cc3-c3cn(Cc4ccc(Cl)cc4)nn3)s2)cc1 | 19 mm | 13.6 mm | 10 mm | 12 mm | – | inactive | inactive | 31.2 µg/mL (≈ 59.7 µM) | 62.5 µg/mL (≈ 119 µM) | Active | 0% | 16 mm
4 | Cc1nc(-c2ccc(F)cc2)sc1-c1nn(-c2ccccc2)cc1-c1cn(Cc2ccccc2)nn1 | 16 mm | 11.8 mm | 16.2 mm | 12.2 mm | – | inactive | 125 µg/mL (≈ 254 µM) | 31.2 µg/mL (≈ 63.4 µM) | 62.5 µg/mL (≈ 127 µM) | Active | 0% | 15.8 mm
5 | Cc1nc(-c2ccc(Br)cc2)sc1-c1nn(-c2ccccc2)cc1-c1cn(Cc2ccc(F)cc2)nn1 | 11.7 mm | 11.8 mm | 12 mm | 12 mm | – | inactive | 125 µg/mL (≈ 219 µM) | 62.5 µg/mL (≈ 109 µM) | 62.5 µg/mL (≈ 109 µM) | – | – | 17 mm
6 | Cc1ccc(Cn2cc(-c3cn(-c4ccccc4)nc3-c3sc(-c4ccc(F)cc4)nc3C)nn2)cc1 | 16.2 mm | 9.6 mm | 12.2 mm | 13.7 mm | – | inactive | inactive | 31.2 µg/mL (≈ 61.7 µM) | 62.5 µg/mL (≈ 123 µM) | Active | 0% | 13 mm
